# Measurements: ChEMBL document CHEMBL1158485, “Inhibition of glyoxalase I: the first low-nanomolar tight-binding inhibitors” (J Med Chem, 2009)
# Columns and labels:
# [1] = target: T1, Glyoxalase I (Saccharomyces cerevisiae S288c, UniProt P50107); assay: Inhibition of yeast glyoxalase 1
# T1 sequence (P50107 whole entry): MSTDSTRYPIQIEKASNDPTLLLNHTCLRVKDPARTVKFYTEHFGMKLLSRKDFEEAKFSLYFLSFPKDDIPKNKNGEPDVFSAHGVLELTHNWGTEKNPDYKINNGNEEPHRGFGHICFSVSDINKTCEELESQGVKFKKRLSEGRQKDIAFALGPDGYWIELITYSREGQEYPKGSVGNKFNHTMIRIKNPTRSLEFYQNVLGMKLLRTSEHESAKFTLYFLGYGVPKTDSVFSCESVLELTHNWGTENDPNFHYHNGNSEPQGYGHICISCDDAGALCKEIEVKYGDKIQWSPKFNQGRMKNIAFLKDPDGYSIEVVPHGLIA
# Summary of the method: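 Yeast glyoxalase I run at 30 °C in 0.05 M phosphate buffer pH 6.6 with 0.1% BSA. Methylglyoxal (distilled, resin-treated, standardized) was present at up to 6.0 mM and fresh GSH at up to 1.3 mM. Inhibitor solutions were aqueous, adjusted to pH 6.6. Mixtures equilibrated for 6 min, then the initial rate was read as the A240 rise.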
# [2] = Stability in presence of equine kidney gamma-glutamyltranspeptidase at pH 8.4 by TLC; assay type: ADME
# Summary of the method: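 Inhibitor at 10 mM stock in 200 mM 2-amino-2-methyl-1,3-propanediol buffer, incubated at 37 °C with equine kidney γ-GT (0.54 mg/100 μL stock) plus Gly-Gly acceptor (40 mM stock). Breakdown was followed by TLC with UV, iodine and fluorescamine detection.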
Compound,Ki [1],Stability [2]
N[C@@H](CNC(=O)N[C@@H](CCC(=O)N(O)c1ccc(Br)cc1)C(=O)NCC(=O)O)C(=O)O,32.6 nM,Stable
N[C@@H](CCC(=O)N[C@@H](CSCc1ccc(Br)cc1)C(=O)NCC(=O)O)C(=O)O,6280 nM,
N[C@@H](CCC(=O)N[C@@H](CCC(=O)N(O)c1ccc(Br)cc1)C(=O)NCC(=O)O)C(=O)O.O=C(O)C(F)(F)F,6.17 nM,Unstable
N[C@@H](CNC(=O)N[C@@H](CSCc1ccc(Br)cc1)C(=O)NCC(=O)O)C(=O)O,12800 nM,
N[C@@H](CCC(=O)N[C@@H](CCN(O)C(=O)c1ccc(Br)cc1)C(=O)NCC(=O)O)C(=O)O.O=C(O)C(F)(F)F,123 nM,Stable
N[C@@H](CCC(=O)N[C@H](CCC(=O)N(O)c1ccc(Br)cc1)C(=O)NCC(=O)O)C(=O)O.O=C(O)C(F)(F)F,1660 nM,Stable
